Bioassay records from PubChem BioAssay.
Rows were chosen to be rich in hits. Some 3.9% of all compounds tested hit in one or more screens of this group.
AHR activator: human AHR activation; P35869; AHR-responsive luciferase reporter cells, luminescence; activation, % at 5 µM; actives 2.5% (n = 320,000); in the data active = activation above about 47%;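 note: 0% = vehicle wells and 100% = reference agonist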
ABCB6 inh MLPCN: inhibitors of human ABC transporter ABCB6. Q9NP58. K562-ABCB6 porphyrin accumulation, flow cytometry, 1 h; active compounds read low. fluorescence ratio to DMSO, % at 10 µM. actives 0.19% (n = 360,000). AID 602162;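 active = fluorescence ratio to DMSO below 75%, the collection mean minus 3 SD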;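 note: signal is porphyrin accumulated inside mitochondria; 100% equals median channel fluorescence of DMSO control wells; lower ratio means ABCB6 inhibition with less porphyrin fluorescence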
GAA850 FXN act: frataxin GAA850 promoter activation | activation, % at 6 µM | AID 540364 | actives 0.56% (n = 360,000) | HEK293 lucGAA850 FXN promoter luciferase reporter, 24 h; percent of 10 µM SAHA response;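 active = activation above the average of all compounds screened plus 3 SD, cutoff fixed separately per campaign, cut at about 7.5% in these data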;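 note: 0% = DMSO wells and 100% = 10 µM SAHA wells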
SR-BI DiI-HDL act: activators of SR-BI mediated HDL lipid uptake | CHO ldlA[mSR-BI] cells, DiI-HDL uptake fluorescence, 3 h; 100 = double the neutral-control signal | activation, % at 12.5 µM | actives 0.096% (n = 320,000);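 active = mean replicate activation of at least 60% and every replicate at or above 60%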;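 note: 0% = median plate neutral-control signal and 100% = twice that signal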
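Material – SR-BI-overexpressing, LDLR-lacking CHO cells · Medium – BSA-supplemented, HEPES-buffered Ham's F12, pH 7.4 · Doses – single concentration · Times – compound with DiI-HDL co-incubation, 3 h at 37 °C · Measured by – bottom-read fluorescence, 550/595 nm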
SR-BI HDL uptake: inhibitors of mouse SR-BI mediated HDL lipid uptake. inhibition, % at 12.5 µM. ldlA[mSR-BI] CHO cells, DiI-HDL uptake fluorescence, 3 h. actives 0.96% (n = 320,000). Q61009. AID 488896;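 active = mean replicate inhibition of at least 70% and a set share of replicates each scoring 70 or more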;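 note: 0% = median of neutral control wells and 100% = median of positive control wells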
HIF act: HIF pathway transcriptional activation. actives 0.32% (n = 300,000). U2OS HRE-luciferase reporter, luminescence; normalized: DMSO 0%, desferrioxamine 100%. activation, % at 7.5 µM (by protocol);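 active = mean activation of at least 10% of the iron chelator positive control signal, with at least half of replicates also reaching 10%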
AHR act confirm: confirmation of human aryl hydrocarbon receptor activators; AID 2845; actives 87% (n = 2,300); shares compounds with AHR activator; activation, % at 9 µM; human cells, AHR-responsive luciferase reporter, luminescence; in the data active = activation above about 49%;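 note: HepG2 hepatoma cells carrying a DRE-driven firefly luciferase reporter; 0% = vehicle wells and 100% = reference agonist wells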
PXR counter: counter-screen for AHR activators: human PXR activators; shares compounds with AHR activator; cell-based PXR reporter, luciferase luminescence; actives 88% (n = 2,300); activation, % at 11.6 µM; in the data active = activation above about 11%;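 note: human hepatoma DPX-2 cells expressing full-length human PXR; 0% = DMSO and 100% = reference agonist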
Target sequence (O75469 whole entry, looked up): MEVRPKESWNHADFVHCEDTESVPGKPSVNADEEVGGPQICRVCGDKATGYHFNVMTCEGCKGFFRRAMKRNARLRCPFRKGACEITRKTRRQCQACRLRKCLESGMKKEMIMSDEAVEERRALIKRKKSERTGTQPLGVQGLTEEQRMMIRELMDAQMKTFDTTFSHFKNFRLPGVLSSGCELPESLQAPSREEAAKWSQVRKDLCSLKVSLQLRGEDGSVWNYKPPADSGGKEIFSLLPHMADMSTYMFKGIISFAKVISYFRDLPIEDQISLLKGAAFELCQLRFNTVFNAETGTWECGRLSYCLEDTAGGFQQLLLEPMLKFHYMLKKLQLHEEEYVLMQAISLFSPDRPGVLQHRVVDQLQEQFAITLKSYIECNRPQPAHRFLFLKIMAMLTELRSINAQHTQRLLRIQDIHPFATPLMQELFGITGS
* marks the source's active call; other numbers are inactive results; i = inactive; x = no result shown.

SMILES	AHR activator	ABCB6 inh MLPCN	GAA850 FXN act	SR-BI DiI-HDL act	SR-BI HDL uptake	HIF act	AHR act confirm	PXR counter
Cc1cc(C)n2nc(-c3sccc3-n3cccc3)cc2n1	93.2*	100.0	0.3	-6.2	6.2	-0.5	55.0*	60.9*
Cc1ccc(NC(=S)c2nc3ccccc3s2)cc1	81.9*	102.0	-5.2	0.3	-0.3	-1.3	58.2*	17.9*
O=C(CC1Nc2cccc3cccc(c23)NC1=O)Nc1ccccc1 (centres undefined)	135.8*	103.0	-1.8	-26.5	26.5	-0.6	99.1*	78.8*
COc1ccc(-c2nc3ncccc3o2)cc1NC(=O)c1cccs1	80.7*	100.0	0.9	-28.6	28.6	-0.1	42.8	29.7*
O=C(O)/C=C/C(=O)Nc1cccc2cccnc12	2.9	97.0	-0.3	2.0	-2.0	-0.6	x	x
COc1ccc(OCc2nnc3n2N=C(c2ccc(OC)cc2)CS3)cc1	29.4	100.0	2.1	7.3	-7.3	0.0	x	x
O=C(Nc1cccnc1)Nc1cc(Cl)cc(Cl)c1	113.0*	97.0	1.1	-1.9	1.9	0.2	61.8*	x
CC(C)(C)C(=O)N1CCN(c2ccc(NC(=O)c3ccc([N+](=O)[O-])o3)cc2)CC1	-7.5	99.0	5.3	12.9	-12.9	-6.7	x	x
CCN1CC(CN(C)Cc2nc(-c3ccc(C(F)(F)F)cc3)oc2C)CC1=O (centres undefined)	115.7*	105.0	1.9	-22.5	22.5	0.0	98.5*	64.4*
C[C@@H]1ON(C)[C@H]2C[C@H]3c4cc(N5CCOCC5)ccc4CCN3C(=O)[C@@H]12	x	102.0	-0.6	0.8	-0.8	x	x	x
COc1ccc(NC(=O)c2ccc(C)cc2)c(OC)c1	119.8*	97.0	5.2	1.9	-1.9	1.4	96.1*	x
[O-][n+]1c2ccccc2c2n1CCN1CCOC21c1ccc(Cl)cc1 (centres undefined)	80.2*	101.0	2.0	8.7	-8.7	x	117.9*	64.7*
O=C(/C=C/c1ccccc1)NC(=S)Nc1ccccc1C(=O)NC1CCCCC1	-2.9	98.0	0.5	-8.9	8.9	0.3	x	x
Cc1cccc(N2CCN(C(=O)Cc3ccccc3[N+](=O)[O-])CC2)c1C	28.2	96.0	2.6	-40.7	40.7	2.0	x	x
Cc1cc(C)cc(OCCn2nnc3ccccc32)c1	13.3	99.0	7.3	-16.5	16.5	-13.5	x	x
COc1ccccc1CN(C)C(=O)c1cc(-c2cc(OC)c(OC)c(OC)c2)nc2ccccc12	31.6	86.0	-7.3	-60.6	60.6	-0.2	x	x
Cc1cc(C)c(C#N)c(OCC(=O)c2ccc(Br)cc2)n1	101.3*	96.0	-0.1	-41.4	41.4	-0.5	106.2*	19.8*
CCOC(=O)c1c(N/N=C/c2ccncc2)n[nH]c1C	97.1*	93.0	3.0	13.6	-13.6	0.2	66.4*	15.1*
Cc1ccc2c(c1)c(N=NC(N)=S)c(O)n2Cc1ccccc1	0.1	111.0	1.6	-1.3	1.3	0.3	x	x
Cc1cc(C)n2c(SCC(=O)NC3CCCCC3)nnc2n1	-3.5	105.0	0.5	8.0	-8.0	-0.7	x	x
COc1ccc(NC(=O)c2cccnc2)c(OC)c1	-0.1	96.0	1.2	11.6	-11.6	0.2	x	x
CC(=O)Nc1nc(-c2ccccc2)nc(C)c1C(C)=O	80.4*	99.0	-0.3	x	x	0.5	105.2*	23.6*
COc1cccc(C(c2sc3ncnn3c2O)N2CCc3ccccc3C2)c1 (centres undefined)	-0.1	89.0	-1.8	-15.8	15.8	0.2	x	x
CC1(C(=O)N(CC(=O)NC2CCCC2)Cc2ccc(Cl)cc2)CC(=O)N=C2C=CC=CN21 (centres undefined)	2.3	99.0	0.4	x	x	0.2	x	x
CCOC(=O)c1nn(-c2ccccc2C)c2nc(CC(C)C)c(C#N)c(=O)n12	-1.6	100.0	3.1	5.3	-5.3	-0.5	x	x
SMILES	AHR activator	ABCB6 inh MLPCN	GAA850 FXN act	SR-BI DiI-HDL act	SR-BI HDL uptake	HIF act	AHR act confirm	PXR counter
CC(=O)n1cc([C@H]2C=C(C(=O)Nc3ccccc3)O[C@@H](OCCCCO)C2)c2ccccc21	36.0	102.0	-0.7	-25.0	25.0	0.0	x	x
Cc1ccc2nc(SCC(=O)Nc3ccc(F)c([N+](=O)[O-])c3)[nH]c2c1	98.8*	86.0	0.3	9.2	-9.2	-0.1	114.5*	26.8*
Cc1cc(C)c2[nH]c(O)c(N=NC(=S)NCC3CCCO3)c2c1 (centres undefined)	124.3*	98.0	-2.4	16.8	-16.8	-0.2	100.2*	113.8*
O=C(Nc1nnc(C2CC2)s1)c1ccc(Cl)nc1	31.2	97.0	1.3	20.5	-20.5	x	x	x
CC1S/C(=C(\C#N)C(N)=O)N(c2ccc(F)cc2)C1=O (centres undefined)	97.0*	85.0	-0.6	21.2	-21.2	0.3	121.6*	14.6*
O=C(COC(=O)Cn1cnc2ccccc21)Nc1cc2c(cc1Cl)C(=O)c1ccccc1C2=O	83.6*	98.0	5.3	-34.4	34.4	4.6	145.5*	27.0*
CCN(C(=O)CSc1nc2cc(Cl)ccc2c(=O)n1CC(C)C)C1CCS(=O)(=O)C1 (centres undefined)	-0.7	103.0	2.4	-35.9	35.9	0.0	x	x
COC(=O)COc1ccc(/C=C2/SC(=O)N(CC(=O)N3CCCC3)C2=O)cc1Br	3.2	95.0	0.2	7.6	-7.6	1.2	x	x
CCc1nc(Nc2ccccc2F)c2oc3ccccc3c2n1	94.2*	91.0	4.2	-30.6	30.6	1.2	95.0*	42.5*
O=C(Nc1nccs1)c1ccc(-c2cccc([N+](=O)[O-])c2)o1	-1.8	94.0	1.7	-57.4	57.5	2.2	x	x
COc1ccc(NC(=O)CN(C)C(=O)c2cccc(S(=O)(=O)N3CCCc4ccccc43)c2)cc1	6.3	91.0	-0.9	-38.5	38.5	-1.1	x	x
CC(C)OC(=O)c1ccc(NC(=O)Cn2c(-c3nonc3N)nc3ccccc32)cc1	-3.3	94.0	-0.1	-18.0	18.0	-2.6	x	x
O=C(Nc1ccc(Cl)cc1)/C(=C/c1cccc(O)c1)c1nc2ccccc2s1	4.2	106.0	-9.4	-16.0	16.0	-6.1	x	x
Oc1c(Br)cc(/C=N/Nc2nncc3ccccc23)cc1Br	3.1	x	x	x	x	-0.5	x	x
Nc1ccccc1C(=O)NNc1c2ccccc2nc2ccccc12	95.8*	91.0	5.1	-24.3	24.3	1.9	105.2*	63.7*
CCC(=O)Nc1cc(OC)c(NC(=O)c2ccccc2)cc1OC	81.9*	123.0	1.1	-51.2	51.2	-2.2	108.8*	x
O=C(CSc1n[nH]c(=O)n1Cc1ccccc1)Nc1ccc(F)c(F)c1F	5.6	91.0	-0.8	1.5	-1.5	0.4	x	x
